In ChEMBL document CHEMBL2203110, “Inhibition of HIV-1 capsid assembly: optimization of the antiviral potency by site selective modifications at N1, C2 and C16 of a 5-(5-furan-2-yl-pyrazol-1-yl)-1H-benzimidazole scaffold” (Bioorg Med Chem Lett, 2012):

Key:
[1] = Permeability of the compound across human Caco2 cells; type: ADME, cell-based; conditions: Caco-2, read-out: permeability
[2] = Half life in rat liver microsomes; type: ADME, Microsome
[3] = Half life in human liver microsomes; type: ADME, Microsome
[4] = target: T1, Structural capsid protein (Human immunodeficiency virus 1, UniProt Q76129); experiment: Inhibition of HIV1 capsid protein binding to fluorescein labeled 3-(5-(3-ethyl-5-(5-methylfuran-2-yl)-1H-pyrazol-1-yl)-1-((6-oxo-1,6-dihydropyridin-3-yl)methyl)-1H-benzo[d]imidazol-2-yl)-4-hydroxybenzoic acid after 15 mins by fluorescence polarization assay
Outline: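 CA-NC protein (40 nM) mixed with 40 nM fluorescein probe plus serially diluted compounds in Tris pH 8.0, 100 mM NaCl, CHAPS, DTT buffer with 2% DMSO before mixing. 15 min incubation, then fluorescence polarization read. Wells without compound defined 0% displacement; probe-only wells defined 100%.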

[5] = test system: Human immunodeficiency virus 1; experiment: Antiviral activity against HIV1; type: functional, organism-based
Outline: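 Cell-based HIV-1 replication assay. EC50 is the concentration that inhibits virus replication by 50%.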

[6] = target: T1, Structural capsid protein; experiment: Inhibition of HIV1 capsid protein assembly using 5'-fluorescein-labeled (TG)25 oligonucleotide after 2 hrs by fluorometry-based capsid disassembly assay
Outline: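 Biotin-(TG)25 oligonucleotide (25 nM, overnight) immobilized on neutravidin wells; CA-NC (2 µM) assembled with 100 nM 5'-fluorescein (TG)25 in Tris pH 8.0/NaCl/ZnSO4/CHAPS/BSA/DTT buffer, 2 h RT, washed. Serially diluted compounds (buffer + 0.125% DMSO) added 2 h RT; washes, SDS release, captured fluorescence read. Ten-point curves fitted; IC50 = concentration giving 50% disassembly.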

T1 sequence (Q76129 whole entry): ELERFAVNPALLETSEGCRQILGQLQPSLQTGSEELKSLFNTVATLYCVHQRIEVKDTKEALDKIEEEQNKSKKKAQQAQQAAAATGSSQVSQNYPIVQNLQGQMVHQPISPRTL

SMILES | Papp [1] | half-life [2] | half-life [3] | IC50 [4] | EC50 [5] | IC50 [6]
CCc1cc(-c2ccc(C(F)(F)F)o2)n(-c2ccc3c(c2)nc(-c2cc(C(=O)N4CCCC4)ccc2O)n3Cc2cc(C)c(=O)n(C)c2)n1 | 7.2 ×10⁻⁶ cm/s | 18 min | 10 min | 67 nM | 27 nM | 
CCc1cc(-c2ccc(C)o2)n(-c2ccc3c(c2)nc(-c2ccccc2O)n3Cc2ccc(OC)c(O)c2)n1 |  |  |  |  | 6400 nM | 410 nM
CCc1cc(-c2ccc(C)o2)n(-c2ccc3c(c2)nc(-c2cc(F)ccc2O)n3Cc2ccc(OC)c(O)c2)n1 |  |  |  |  | 10000 nM | 280 nM
CCc1cc(-c2ccc(C)o2)n(-c2ccc3c(c2)nc(-c2cc(C(=O)O)ccc2O)n3Cc2ccc(OC)c(O)c2)n1 |  |  |  | 550 nM | 6100 nM | 88 nM
CCc1cc(-c2ccc(C)o2)n(-c2ccc3c(c2)nc(-c2cc(C(=O)N(C)C)ccc2O)n3Cc2ccc(OC)c(O)c2)n1 |  |  |  |  | 630 nM | 120 nM
CCc1cc(-c2ccc(C)o2)n(-c2ccc3c(c2)nc(-c2ccccc2O)n3Cc2ccc(=O)[nH]c2)n1 |  |  |  | 690 nM | 260 nM | 55 nM
CCc1cc(-c2ccc(C)o2)n(-c2ccc3c(c2)nc(-c2cc(F)ccc2O)n3Cc2ccc(=O)[nH]c2)n1 |  |  |  |  | 260 nM | 41 nM
CCc1cc(-c2ccc(C)o2)n(-c2ccc3c(c2)nc(-c2cc(C(=O)O)ccc2O)n3Cc2ccc(=O)[nH]c2)n1 |  |  |  | 650 nM | > 46000 nM | 56 nM
CCc1cc(-c2ccc(C)o2)n(-c2ccc3c(c2)nc(-c2cc(C(=O)N(C)C)ccc2O)n3Cc2ccc(=O)[nH]c2)n1 |  |  |  | 44 nM | 590 nM | 49 nM
CCc1cc(-c2ccc(C(F)(F)F)o2)n(-c2ccc3c(c2)nc(-c2cc(C(=O)N(C)C)ccc2O)n3Cc2ccc(=O)[nH]c2)n1 |  |  |  | 59 nM | 91 nM | 
CCc1cc(-c2ccc(C(F)(F)F)o2)n(-c2ccc3c(c2)nc(-c2cc(C(=O)N4CCCC4)ccc2O)n3Cc2ccc(=O)[nH]c2)n1 | 0.19 ×10⁻⁶ cm/s | 45 min | 30 min | 61 nM | 62 nM | 
CCc1cc(-c2ccc(C(F)(F)F)o2)n(-c2ccc3c(c2)nc(-c2cc(C(=O)N4CCCC4)ccc2O)n3Cc2c[nH]c(=O)c(C)c2)n1 | 6.8 ×10⁻⁶ cm/s | 25 min | 11 min | 38 nM | 28 nM | 
Cc1cc(-c2ccco2)n(-c2ccc3c(c2)nc(COc2ccc(C(=N)N)cc2)n3C)n1 |  |  |  |  | 28000 nM | 6000 nM
CCc1cc(-c2ccc(C)o2)n(-c2ccc3c(c2)nc(-c2ccc(C(N)=O)cc2)n3CC2CC2)n1 |  |  |  |  | 3500 nM | 1000 nM
CCc1cc(-c2ccc(C)o2)n(-c2ccc3c(c2)nc(-c2ccc(C(N)=O)cc2)n3Cc2cccnc2)n1 |  |  |  |  | 2600 nM | 360 nM
CCc1cc(-c2ccc(C)o2)n(-c2ccc3c(c2)nc(-c2ccc(C(N)=O)cc2)n3Cc2ccc(OC)c(O)c2)n1 |  |  |  |  | 640 nM | 790 nM
CCc1cc(-c2ccc(C)o2)n(-c2ccc3c(c2)nc(-c2ccc(C(N)=O)cc2)n3Cc2ccc(OC)nc2)n1 |  |  |  |  | 3500 nM | 830 nM
CCc1cc(-c2ccc(C)o2)n(-c2ccc3c(c2)nc(-c2ccc(C(N)=O)cc2)n3Cc2ccc(=O)[nH]c2)n1 |  |  |  |  | 13000 nM | 170 nM
